Laboratory results published in the EternaBench riboswitch data.

Tested on: MS2 coat protein
Test: apparent Kd, MS2 coat protein; higher = weaker binding; RNA-MaP array; tryptophan 2.4 mM where present
Summary of the method: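 Designs on Illumina sequencing-chip clusters, transcribed by stalled E. coli RNA polymerase, were exposed to SNAP-549-labelled MS2 coat protein in doubling steps from 0.7 or 1.5 nM up to 3 µM, without and then with constant ligand. The buffer held 100 mM Tris-HCl pH 7.5, 80 mM KCl, 4 mM MgCl2, BSA, DTT, yeast tRNA and Tween-20. Apparent Kd values are medians of filtered per-cluster binding-curve fits to green signal normalised to red-channel RNA signal and control-cluster median Fmax.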

[1] = designed as: OFF switch for tryptophan, no ligand
[2] = ligand present: tryptophan, designed as: OFF switch for tryptophan
[3] = designed as: ON switch for tryptophan, no ligand
[4] = ligand present: tryptophan, designed as: ON switch for tryptophan

| Sequence | apparent Kd [1] [nM] | apparent Kd [2] [nM] | apparent Kd [3] [nM] | apparent Kd [4] [nM] |
| --- | --- | --- | --- | --- |
| CUUCGCAUAGGAAAACUAUGUGAAGAAAAUCGAGGACCGGUACGGCCGCCACUCGUCCUCAACAUGAGGAUCACCCAUGUAAUAA | 18.3 | 40.1 |  |  |
| GCGGAAUAAUCGGCCGCCACUAUGAUAUAGGAAACUAUAACAUGAGGAUCACCCAUGUAUCCUCAUAGGACCGGGAUUAAAACGC |  |  | 105 | 24.8 |
| CGCAACAUGAGGAUCACCCAUGUAAUGACGCGAGGACCGGUACGGCCGCCACUCGCCUGGCAGUGAGCGCAUGCGGCCUGGGUAU | 11.1 | 12.2 |  |  |
| ACAUGAGGAUCACCCAUGUACAUCACCCGACGAGGACCGGUACGGCCGCCACUCGGGUAUAUAUAUACAUCGGGUGGUUUUGCAU |  |  | 17.6 | 17.3 |
| GGAGCUACGUCGGCCGCCACUAGCGGUUAUUACGUGUACAUGAGGAUCACCCAUGUAAUAUGGCUUAGGACCGGGACGUAGCUCC | 22.5 | 27.1 |  |  |
| CCUAUGCAGUCGGCCGCCACUGAACAUGAGGAUCACCCAUGUAAUUAAAAUUAUGAUCCUGAAAUCAGGACCGGGACUGUAUAGG | 218 | 85.4 |  |  |
| CCUAUGCAGUCGGCCGCCACUGAGUCCUCAAUAAUAAAUUAAUAUACAUGAGGAUCACCCAUGUACAGGACCGGGACUGUAUAGG | 205 | 167 |  |  |
| CUAAUUAUAUCGGCCGCCACUUACUCAUGAGGUAACAACAUGAGGAUCACCCAUGUUUGAGGAUCAAGGACCGGGAUAUAAUUAG |  |  | 28.9 | 17 |
| AAAUAAACCUCGGCCGCCACUCGCCAUGAGGAUCACCCAUGUAACAUGAGGAUCACCCAUGUACAGAGGACCGGGAGGUCCUAGU |  |  | 73 | 100 |
| UGGUACUAGGCGGCCGCCACUGGGUGAUACAUGAGGAUCACCCAUGUUUAAUGCCGAGAGGCAACUAGGACCGGGCCUAGUACAU |  |  | 150 | 689 |
| UGACAGAUAACCGCUGGUGCUCUCGAGUUGCGAGGACCGGUACGGCCGCCACUCGACAACAUGAGGAUCACCCAUGUUGCGGGUC | 102 | 49.8 |  |  |
| AACAACUAGUCGGCCGCCACUCAUAAUACAUGAGGAUCACCCAUGUAUACUUGGUUUUUAUAUUUGAGGACCGGGACAGUUGCAU | 11.6 | 10.5 |  |  |
| AAUGUAUUCCACAUGAGGAUCACCCAUGUGCGAGGACCGGUACGGCCGCCACUCGGUGUUGGGAUCAGUUCUGAAUACAUUAAUG | 15.9 | 47.5 |  |  |
| CAGGCUAGGACGGCCGCCACUGUGGCUACGGUACAUGAGGAUCACCCAUGUUUGUGGUUGAUCUACAGGACCGGGUCCUGACACG |  |  | 132 | 483 |
| UGUCGUAGACAUGAGGAUCACCCAUGUCCACGAGGACCGGUACGGCCGCCACUCGGGAUAUAAACCGUUACGGGUGGGUGGUGUU | 18.8 | 37.3 |  |  |
| GCCGCUGCCGCGAUAUGUAUGGGUGUGUAACGAGGACCGGUACGGCCGCCACUCGCGAUCGCACAUGAGGAUCACCCAUGUGUCC | 53.7 | 78.5 |  |  |
| AAUUAUCAGUCGGCCGCCACUGACACAUGAGGAUCACCCAUGUAACUUGGGAUAAAUUUAAUAAACAGGACCGGGACAAAGGCUA | 58.8 | 49.7 |  |  |

| Sequence | apparent Kd [1] [nM] | apparent Kd [2] [nM] | apparent Kd [3] [nM] | apparent Kd [4] [nM] |
| --- | --- | --- | --- | --- |
| GGAAUAAUGGCGGCCGCCACUAACUCAUAUACAUCAUGUACAUGAGGAUCACCCAUGUAGGUGUAUAGGACCGGGCCAUAAUUCC | 22.4 | 38.1 |  |  |
| CUCAUCCACGCGGCCGCCACUAUAUUGUGGUGCGAAUGUGUCGUAAUACAUGAGGAUCACCCAUGUAGGACCGGGCGUGGAUGAG | 12.6 | 54.8 |  |  |
| UAAUGCAUGACGGCCGCCACUAGAACAUGAGGAUCACCCAUGUACGGCGGCCGUCAUGGGUGGACUAGGACCGGGUCAUGCAUAU | 9.23 | 10.5 |  |  |
| GGUUACUCUACGGCCGCCACUGAUUAAUUAUAAACCUGUACAUAAACAUGAGGAUCACCCAUGUACAGGACCGGGUAGUGUAACC |  |  | 37.8 | 26.8 |
| AUAAUAUAGACGGCCGCCACUAUAAACAUGAGGAACAUGAGGAUCACCCAUGUAUGAGGAUCACCUAGGACCGGGUCAUAUAUUA | 55.8 | 42 |  |  |
| UAUAUAUACUCGGCCGCCACUGAGAGAGUCAUGUAAACAUGAGGAUCACCCAUGUAAUAUAUAUACAGGACCGGGAGUAUAUUAA | 15.7 | 13.8 |  |  |
| ACGUAGAAGUCGGCCGCCACUGAUUUCAUGUUCAACAUGAGGAUCACCCAUGUACCUUAUGUUAACAGGACCGGGACGUAUACGA |  |  | 298 | 55 |
| CUAUAAGUACCGGUCCUCAGAUCCUCAUGACGAGGACCGGUACGGCCGCCACUCGAAACAUGAGGAUCACCCAUGUAAUAACAUU | 19.8 | 20.2 |  |  |
| GACGCAUGAGUUGGAACAGCUCAUGGGUCGCGAGGACCGGUACGGCCGCCACUCGGCUGUACAUGAGGAUCACCCAUGUCAGGGU |  |  | 279 | 550 |
| UUAUAAGUACCGGUCCUCAGAUCCUCAUGACGAGGACCGGUACGGCCGCCACUCGAAACAUGAGGAUCACCCAUGUAAUAACAUC | 19.6 | 20.7 |  |  |
| CACAAUUUGUCGGCCGCCACUAAGGUAACUUUUCUCACAUGAGGAUCACCCAUGUGCCCGAAACUUAGGACCGGGAUAAUGGGUG |  |  | 82.4 | 45.3 |
| AAACAUGAGGAUCACCCAUGUUGAGGAUCACGAGGACCGGUACGGCCGCCACUCGACAUGAGGAUCACCCAUGUGAGGAUCACCC |  |  | 175 | 174 |
| GGGUACAUCGCGGCCGCCACUUAUGUAAAUACAUGAGGAUCACCCAUGUCGAUGGAGACAUCGGAGAGGACCGGGUGAUGUACCG |  |  | 36.1 | 35.9 |
| AGCAACUAGUCGGCCGCCACUCAUAUUACAUGAGGAUCACCCAUGUAUACAUGGUUGUUAUAUUUGAGGACCGGGACAGUUGCAU |  |  | 70.4 | 38.1 |
| GUUAUAUACUCGGCCGCCACUGAGAGAGUCAUGUAAACAUGAGGAUCACCCAUGUAAUAUAUAUACAGGACCGGGAGUAUAGUAA | 14.5 | 13 |  |  |
| UUUAUAUAGACGGCCGCCACUGGAAUUAAUACAUGAGGAUCACCCAUGUAUAGAGAAUAAUAAUACAGGACCGGGUCUUCAUGAU |  |  | 29.4 | 12 |
